Shown are actives, neighbours in structure and some others; about 1.8% of the full set was active somewhere.
A3G deaminase = APOBEC3G DNA deaminase inhibitors, primary screen, biochemical, fluorescence, single-stranded DNA substrate, uHTS. recombinant A3G, ssDNA deamination FAM/TAMRA fluorescence. inhibition, % at 20 µM. 330,000 compounds, 0.28% hits;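 active = inhibition of at least 40% at 20 µM, with no more than 30% in the related APOBEC3A deaminase screen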;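 also: plate controls were DMSO wells with A3G for no effect and wells lacking A3G enzyme for full effect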
p-CIP stab down = p/CIP-EGFP fusion destabilizers, primary screen, fluorescence, F442A cells | Q05BA5 | 16 h | decrease of EGFP signal, % at 10 µM | 290,000 compounds, 0.01% hits | AID 1984, 2009;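 active = EGFP signal decrease of at least 30% at 10 µM or well 3 SD below plate mean, unless failing retest; inactive = the rest, including hits failing retest or dose response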
APOBEC3A inh = APOBEC3A ssDNA deaminase inhibitors, primary screen, selectivity assay for APOBEC3G inhibitor project, biochemical, FAM/TAMRA oligo cleavage fluorescence; DNA dC->dU-editing enzyme APOBEC-3A (Homo sapiens), P31941; recombinant A3A, FAM/TAMRA ssDNA deamination fluorescence; inhibition, % at 20 µM; 330,000 compounds, 0.41% hits; AID 493011, 2011;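 active = at least 40% inhibition at 20 µM here, with at most 30% in a related deaminase screen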;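 also: plate controls were A3A with DMSO for no effect and wells lacking A3A enzyme for full effect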
Tb MetRS inh = T. brucei MetRS inhibitors, primary screen, biochemical, luminescence | inhibition, % at 11.9 µM | methionyl-tRNA synthetase (Trypanosoma brucei brucei) | purified T. brucei MetRS, ATP depletion, Kinase-Glo luminescence | 360,000 compounds, 0.4% hits | AID 624268, 2012;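 active = inhibition above a per-plate cutoff of the control wells' mean inhibition plus 3 SD, cut at about 5.5% in these data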;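 also: 0% = DMSO wells median and 100% = median of wells with control inhibitor compound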
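Dosing: 11.9 µM compound single dose, 0.9% DMSO; Assay system: purified T. brucei MetRS enzyme; Measured by: Kinase-Glo luciferase luminescence reporting remaining unconsumed ATP; Schedule: 15 min plus 2 h at 25 °C.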
PHOSPHO1 block = PubChem AID 1565 | Phosphoethanolamine/phosphocholine phosphatase (Homo sapiens), Q8TCT1 | recombinant PHOSPHO1, absorbance phosphatase assay | inhibition, % at 13.3 µM | 290,000 compounds, 1.1% hits; in the data active = inhibition above about 60%
* = called active by the depositor; nt = no result shown.

SMILES	A3G deaminase	p-CIP stab down	APOBEC3A inh	Tb MetRS inh	PHOSPHO1 block
O=c1c2ccccc2sn1-c1cccc(Cl)c1	nt	nt	nt	-1	nt
CCN(CC)c1ccc(NC(=O)COC(=O)c2cccs2)cc1	-6	1	-3	0	100*
O=C(CNC(=O)c1ccc(Cl)cc1)Nc1ccccc1C(F)(F)F	-3	-10	2	0	15
O=C(c1cc(COc2ccc(F)cc2F)on1)N1CCCC(c2ccccc2)C1 (stereo not given)	-4	-23	2	0	60*
CC(=O)C1=C(C)Nc2cc(C(F)(F)F)ccc2S1	-9	3	-5	-1	96*
CCOC(=O)CNC(=O)CSc1nnc(SCC(=O)NCC(=O)OCC)s1	-9	3	-3	-1	35
O=[N+]([O-])c1ccccc1N/N=C/c1c[nH]c2ccccc12	-2	-5	3	-1	24
Cc1ccc(NC(=O)CSc2nnc(C3CC3)n2CC2CCCO2)cc1C (stereo not given)	-5	-7	-2	0	-116
COc1ccc(C(c2nnnn2C(C)(C)C)N2CCN(c3nc4ccccc4s3)CC2)cc1OC (stereo not given)	nt	-20	nt	-1	9
COC(=O)[C@@]12C[C@@H](CC(=O)N3CCCC3)C(=O)N(CCc3ccc(OC)c(OC)c3)C1=CCC(C)(C)C2	nt	nt	nt	0	nt
Cc1ccc(C(=O)CSC2=C(C#N)C(c3ccco3)C3=C(CC(C)(C)CC3=O)N2)cc1 (stereo not given)	-4	-12	-3	-1	76*
N#CC1=C2SCN(Cc3ccco3)CN2C(=O)CC1c1ccccc1F (stereo not given)	7	-4	0	0	83*
Cc1csc(SCC(=O)c2cc(C)n(Cc3cccs3)c2C)n1	-6	-4	1	0	91*
CC1(C(=O)Nc2ccc(Cl)c(Cl)c2)CCN1Cc1cc2ccccc2o1 (stereo not given)	nt	nt	nt	0	nt
CCC(CC)C(=O)c1c[nH]c(C(=O)NCCCN2CCOCC2)c1	-10	0	-1	1	66*
CCOC(=O)CSc1nnc(Cc2ccc(OC)cc2)n1-c1ccccc1	-6	-4	0	0	79*
CCOc1ccc2nc3c(cc2c1)CN(CCOC)C(=NC)S3	-4	6	0	0	-18
CCn1cc2nc(SCC(=O)Nc3ccccc3F)n(Cc3ccccc3)c(=O)c2n1	0	-4	-1	1	-14
COc1ccc(C(=O)CSc2nnc(CNc3ccc(C)cc3C)n2Cc2ccco2)cc1	17	-2	-1	0	91*
CC(C)OCCCn1c(=NC(=O)c2ccncc2)c(C#N)cc2c(=O)n3ccccc3nc21	-3	-12	2	-1	98*
CCOc1ccc(S(=O)(=O)N2CCC(C(=O)NCCc3ccc(S(N)(=O)=O)cc3)CC2)cc1	-5	-2	-4	0	33
CCCc1c(C(=O)N/N=C(\C)CCc2ccccc2)nnn1-c1nonc1N	14	10	0	-1	67*
Cc1cc(C)c(C)c(C(=O)CSc2nnc(C)c(=O)[nH]2)c1C	nt	1	nt	nt	89*
COc1ccc(NC(=O)c2ccc(CNc3c(N4CCCC4)c(=O)c3=O)cc2)cc1Cl	-3	7	3	0	66*
O=C(CCC(=O)c1cccs1)OCC(=O)c1ccccc1F	-4	nt	-1	0	nt
SMILES	A3G deaminase	p-CIP stab down	APOBEC3A inh	Tb MetRS inh	PHOSPHO1 block
Cc1ccc(NC(=O)C2CCN(S(=O)(=O)c3ccc4c(c3)CC(C)N4C(=O)C3CCC3)CC2)nc1 (stereo not given)	-7	-3	-5	0	75*
C[N+]1(CCOS(=O)C23CC4CC(CC(C4)C2)C3)CCOCC1 (stereo not given)	24	2	38	0	81*
CCN(C(=O)Cn1cc(C(=O)C(=O)N2CCOCC2)c2ccccc21)c1ccccc1	-7	0	-3	0	73*
COc1ccc(N2CCN(C(=O)CSc3ncccc3-c3nc4ccccc4[nH]3)CC2)cc1	-8	-3	-7	4	94*
CNc1nc(-c2ccccc2)[n+](-c2ccc(C)cc2)s1	nt	-6	nt	0	90*
O=C(c1ccc([N+](=O)[O-])cc1)N1CCN(C(=O)c2cccnc2)CC1	0	4	-6	0	39
O=C(O)CCN1C(=O)/C(=C\c2ccc(-c3nc4ccccc4s3)o2)SC1=S	17	1	20	0	94*
COc1ccc(/C=N\NC(=O)CNC(=O)C(c2ccccc2)c2ccccc2)cc1[N+](=O)[O-]	-10	-13	-3	-1	10
CCCCCC(=O)Nc1nc(C)c(-c2csc(Nc3ccccc3OC)n2)s1	-5	-9	-4	0	74*
CCCCOC(=O)Nc1cccc(Cl)c1C	-10	-6	-4	0	31
CCN=C1Sc2nc3ccc(OCC)cc3cc2CN1CCOC	-2	-7	1	-1	72*
CCCc1c(C(=O)N/N=C(\C)c2ccccn2)nnn1-c1nonc1N	nt	nt	nt	0	nt
CCCCNC(=S)NNC(=O)c1ccoc1C	-3	0	0	0	46
Cc1c2ccccc2c(C)c2c1ccc1ccccc12	-3	nt	1	0	nt
Cc1ccc(/C=C2/SC(=O)NC2=S)o1	46	11	72	0	68*
Cc1cc(-c2csc(N)n2)c(C)n1CCc1ccccc1	3	-6	-1	0	-4
C[C@@H]1CN([C@@H](C)CO)S(=O)(=O)c2ccc(C#CC(C)(C)O)cc2O[C@H]1CN(C)C(=O)C1CCCCC1	nt	nt	nt	-1	nt
COCCn1c(SCCN2CCOCC2)nc2c1c(=O)[nH]c(=O)n2C	12	-22	-1	-1	63*
COc1ccc(NC(=O)CCN2CCN(S(=O)(=O)c3ccc(C(C)C)cc3)CC2)cc1	10	-3	5	0	7
CCOC(=O)c1c(-c2ccccc2)csc1NC(=O)C1CCCO1 (stereo not given)	35	-8	-2	-1	72*
COc1ccc2c(c1[N+](=O)[O-])CCC/C2=N/OC(=O)c1cccc2ccccc12	-5	-8	0	-1	78*
O=C(CSc1ncnc2sc3c(c12)CCC3)Nc1ccccc1C(=O)O	-4	-11	5	0	30
CCN1CCCC1Cn1cnc2c([nH]c3cccc(Cl)c32)c1=O (stereo not given)	4	-7	-1	-1	8
COC(=O)C1=C(N)N(c2ccccc2F)C2=C(C(=O)CC(C)(C)C2)C1c1ccc(OC)c(OC)c1 (stereo not given)	-4	4	-1	-1	7

Source: PubChem
